Test system: HA-YAP
Assay: Immunoprecipitation of Smad7 with HA-YAP in HEK293T cells
Format: cell-based, human
Conditions: full-length Smad7 wild type or variants with HA-YAP
How it was run: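 HEK293T cells were transfected with epitope-tagged constructs (HA-YAP with full-length Smad7 wild type or variants) and treated where indicated with TGF-β1 at 100 pM. Lysates were immunoprecipitated with anti-Flag antibody, then immunoblotted with antibodies against the tags.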

B1: S206A: Smad7 mutant S206A, flag epitope-tagged plasmid expressed in HEK293T (protein, UniProt O15105 1-426, looked up, variant S206A)
chain: MFRTKRSALVRRLWRSRAPGGEDEEEGAGGGGGGGELRGEGATDSRAHGAGGGGPGRAGCCLGKAVRGAKGHHHPHPPAAGAGAAGGAEADLKALTHSVLKKLKERQLELLLQAVESRGGTRTACLLLPGRLDCRLGPGAPAGAQPAQPPSSYSLPLLLCKVFRWPDLRHSSEVKRLCCCESYGKINPELVCCNPHHLSRLCELEAPPPPYSRYPMDFLKPTADCPDAVPSSAETGGTNYLAPGGLSDSQLLLEPGDRSHWCVVAYWEEKTRVGRLYCVQEPSLDIFYDLPQGNGFCLGQLNSDNKSQLVQKVRSKIGCGIQLTREVDGVWVYNRSSYPIFIKSATLDNPDSRTLLVHKVFPGFSIKAFDYEKAYSLQRPNDHEFMQQPWTGFTVQISFVKGWGQCYTRQFISSCPCWLEVIFNSR
modifications: full-length FLAG tag
binding to HA-YAP in immunoprecipitation: binding is observed
